Here are results for six molecules from ChEMBL document CHEMBL1833911, “Diastereoselective synthesis and bioactivity of long-chain anti-2-amino-3-alkanols” (Eur J Med Chem, 2011).

Activity calls are given as the source filed them. The rule behind the calls is not given here.

For one assay, the species on record is Homo sapiens. Kind of assay: Cytotoxicity against human SHG44 at 50 uM after 24 hrs by cell counting kit-8 assay. The assay is classed as functional. The gist of the method: (§1)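 SHG-44 glioblastoma cells were maintained in DMEM with 10% FBS and penicillin/streptomycin at 37 °C under 5% CO2. They were seeded at 5000/well in DMEM with 1% FBS and grown overnight, then exposed for 24 h to compound (0.1–100 μM) or 0.1% DMSO vehicle. CCK-8 was added for 2 h at 37 °C and A450 read. Results were from triplicates, expressed as % of vehicle.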
In general terms: Tetrazolium dyes change colour on reduction, which living cells bring about.

The subject of another assay is SHG44. Kind of assay: Antiproliferative activity against human SHG44 cells at 0.1 to 100 uM after 24 hrs by cell counting kit-8 assay. Type of assay: functional, cell-based. The gist of the method: as §1
The nature of assay [1]: Growth inhibition of human SHG44 at 10 uM after 24 hrs by cell counting kit-8 assay. The assay is classed as functional. As to conditions: SHG-44, 24 h, read-out: GI. In outline:
as §1

Assay [2] in a line: Antiproliferative activity against human SHG44 cells after 24 hrs by cell counting kit-8 assay. As to conditions: SHG-44, 24 h. Type of assay: functional, cell-based. The gist of the method:
as §1

With `CCCCCCCCC[C@H](O)[C@@H](C)N`, the outcome in the assay listed under Homo sapiens was Active.

As for `CC(C)CCCCCCC[C@H](O)[C@@H](C)N`, the result with SHG44 was inactive. Also, in the assay listed under Homo sapiens, the result was Active.

For the molecule `CCC/C=C\CCCC[C@H](O)[C@@H](C)N`, the outcome with SHG44 was inactive. Moreover, the result in the assay filed under Homo sapiens was Active.

For the molecule `CCCCCCCCC[C@H](O)[C@H](N)CO`, the inhibition of growth at 10 µM in assay [1] was 60%. In addition, the IC50 (commonly the midpoint of a concentration-inhibition curve) in assay [2] came out at 4.41 µM. Besides, the result in the assay listed under Homo sapiens was Active.

Regarding `CCCCCCCCC[C@@H](O)[C@H](C)N`, the inhibition of growth at 10 µM in assay [1] was 80%. Also, in assay [2], the IC50 is 7.96 µM. Moreover, the outcome in the assay filed under Homo sapiens was Active.

In the case of `CCCCCCCCCCC[C@@H](O)[C@H](C)N` [XETOAMINOL C], the inhibition of growth at 10 µM in assay [1] came out at 100%. This molecule registered an IC50 in assay [2] of 4.5 µM. Also, the result in the assay listed under Homo sapiens was Active.
